Activity calls are given as the source filed them. No cut-off for these calls is given here.
Legend:
Mus musculus [1] = assay: Anticonvulsant activity in Swiss mouse assessed as protection against seizures at 300 mg/kg, ip dosed 0.25 hrs before initiation of maximal electroconvulsions by maximal electroshock test; assay type: functional
How it was run: (§1)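 Mice were dosed i.p. at a fixed 300 or 100 mg/kg (6 Hz: 100 mg/kg only). Protection was then scored against MES, sc PTZ or 6 Hz seizures at pretreatment times of 0.25, 0.5, 1 and 2 h. Groups were four mice, scored as number protected / number tested. This also gives the time course and time of peak effect.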

Mus musculus [2] = assay: Anticonvulsant activity in Swiss mouse assessed as protection against seizures at 300 mg/kg, ip dosed 0.5 hrs before initiation of maximal electroconvulsions by maximal electroshock test; assay type: functional; how it was run: as §1
Mus musculus [3] = assay: Anticonvulsant activity in Swiss mouse assessed as protection against seizures at 300 mg/kg, ip dosed 1 hr before initiation of maximal electroconvulsions by maximal electroshock test; assay type: functional; how it was run: as §1
Mus musculus [4] = assay: Anticonvulsant activity in Swiss mouse assessed as protection against seizures at 300 mg/kg, ip dosed 2 hrs before initiation of maximal electroconvulsions by maximal electroshock test; assay type: functional; how it was run: as §1
Mus musculus [5] = assay: Anticonvulsant activity in Swiss mouse assessed as protection against seizures at 100 mg/kg, ip dosed 0.25 hrs before initiation of maximal electroconvulsions by maximal electroshock test; assay type: functional; how it was run: as §1
Mus musculus [6] = assay: Anticonvulsant activity in Swiss mouse assessed as protection against seizures at 100 mg/kg, ip dosed 0.5 hrs before initiation of maximal electroconvulsions by maximal electroshock test; assay type: functional; how it was run: as §1
Mus musculus [7] = assay: Anticonvulsant activity in Swiss mouse assessed as protection against seizures at 100 mg/kg, ip dosed 1 hr before initiation of maximal electroconvulsions by maximal electroshock test; assay type: functional; how it was run: as §1
Mus musculus [8] = assay: Anticonvulsant activity in Swiss mouse assessed as protection against seizures at 100 mg/kg, ip dosed 2 hrs before initiation of maximal electroconvulsions by maximal electroshock test; assay type: functional; how it was run: as §1
Mus musculus [9] = assay: Anticonvulsant activity in Swiss mouse assessed as protection against seizures at 300 mg/kg, ip dosed 0.25 hrs before pentylenetetrazole challenge by subcutaneous pentylenetetrazole seizure test; assay type: functional; how it was run: as §1
Mus musculus [10] = assay: Anticonvulsant activity in Swiss mouse assessed as protection against seizures at 300 mg/kg, ip dosed 0.5 hrs before pentylenetetrazole challenge by subcutaneous pentylenetetrazole seizure test; assay type: functional; how it was run: as §1
Mus musculus [11] = assay: Anticonvulsant activity in Swiss mouse assessed as protection against seizures at 300 mg/kg, ip dosed 1 hr before pentylenetetrazole challenge by subcutaneous pentylenetetrazole seizure test; assay type: functional; how it was run: as §1
Mus musculus [12] = assay: Anticonvulsant activity in Swiss mouse assessed as protection against seizures at 300 mg/kg, ip dosed 2 hrs before pentylenetetrazole challenge by subcutaneous pentylenetetrazole seizure test; assay type: functional; how it was run: as §1
Mus musculus [13] = assay: Anticonvulsant activity in Swiss mouse assessed as protection against seizures at 100 mg/kg, ip dosed 0.25 hrs before pentylenetetrazole challenge by subcutaneous pentylenetetrazole seizure test; assay type: functional; how it was run: as §1
Mus musculus [14] = assay: Anticonvulsant activity in Swiss mouse assessed as protection against seizures at 100 mg/kg, ip dosed 0.5 hrs before pentylenetetrazole challenge by subcutaneous pentylenetetrazole seizure test; assay type: functional; how it was run: as §1
Mus musculus [15] = assay: Anticonvulsant activity in Swiss mouse assessed as protection against seizures at 100 mg/kg, ip dosed 1 hr before pentylenetetrazole challenge by subcutaneous pentylenetetrazole seizure test; assay type: functional; how it was run: as §1
Mus musculus [16] = assay: Anticonvulsant activity in Swiss mouse assessed as protection against seizures at 100 mg/kg, ip dosed 2 hrs before pentylenetetrazole challenge by subcutaneous pentylenetetrazole seizure test; assay type: functional; how it was run: as §1
Mus musculus [17] = assay: Anticonvulsant activity in Swiss mouse model of 6 Hz psychomotor seizure mode assessed as protection against seizures at 100 mg/kg, ip dosed 0.25 hrs before 6 Hz electrical stimulation by 6 Hz test; assay type: functional; how it was run: as §1
Mus musculus [18] = assay: Anticonvulsant activity in Swiss mouse model of 6 Hz psychomotor seizure mode assessed as protection against seizures at 100 mg/kg, ip dosed 0.5 hrs before 6 Hz electrical stimulation by 6 Hz test; assay type: functional; how it was run: as §1
Mus musculus [19] = assay: Anticonvulsant activity in Swiss mouse model of 6 Hz psychomotor seizure mode assessed as protection against seizures at 100 mg/kg, ip dosed 1 hr before 6 Hz electrical stimulation by 6 Hz test; assay type: functional; how it was run: as §1
Mus musculus [20] = assay: Anticonvulsant activity in Swiss mouse model of 6 Hz psychomotor seizure mode assessed as protection against seizures at 100 mg/kg, ip dosed 2 hrs before 6 Hz electrical stimulation by 6 Hz test; assay type: functional; how it was run: as §1
Rattus norvegicus [21] = organism: Rattus norvegicus; assay: Inhibition of [3H]BTX binding to sodium channel site 2 in rat cerebral cortex synaptosomes at 100 uM incubated for 60 mins by scintillation counting based radioligand displacement assay; assay type: subcellular
How it was run: (§2)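 Synaptoneurosomal preparations from rat cerebral cortex were used. The read-out was inhibition of specific [3H]BTX binding to the voltage-sensitive sodium channel (site 2), expressed as % inhibition of control specific binding. Compounds were tested at 1, 10, 100 and 500 μM. Inhibition above 50% was taken as significant.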

Rattus norvegicus [22] = organism: Rattus norvegicus; assay: Inhibition of [3H]BTX binding to sodium channel site 2 in rat cerebral cortex synaptosomes at 10 uM incubated for 60 mins by scintillation counting based radioligand displacement assay; assay type: subcellular; how it was run: as §2
Rattus norvegicus [23] = organism: Rattus norvegicus; assay: Inhibition of [3H]BTX binding to sodium channel site 2 in rat cerebral cortex synaptosomes at 1 uM incubated for 60 mins by scintillation counting based radioligand displacement assay; assay type: subcellular; how it was run: as §2
Mus musculus [24] = assay: Anticonvulsant activity in ip dosed Swiss mouse assessed as protection against seizures measured at 0.25 hrs of time to peak effect by maximal electroshock test; assay type: functional
How it was run: (§3)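 Median effective doses (ED50, mg/kg) were determined i.p. in mice at the time of peak effect in the MES, sc PTZ or 6 Hz tests. Only compounds giving at least 50% protection at 100 mg/kg in that test were taken forward.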

Mus musculus [25] = assay: Anticonvulsant activity in ip dosed Swiss mouse assessed as protection against seizures measured at 0.25 hrs of time to peak effect by subcutaneous pentylenetetrazole seizure test; assay type: functional; how it was run: as §3
Mus musculus [26] = assay: Anticonvulsant activity in ip dosed Swiss mouse assessed as protection against seizures measured at 0.25 hrs of time to peak effect by 6 Hz test by 6 Hz psychomotor seizure test; assay type: functional; how it was run: as §3
[27] = Toxicity in ip dosed Swiss mouse assessed as induction of motor performance impairment measured within 60 seconds measured at 0.25 hrs of time to peak effect by Chimney test; assay type: organism-based; conditions: in vivo
How it was run: (§4)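 Neurotoxicity was measured i.p. in mice by the chimney test for motor impairment. It was given as the median neurotoxic dose (TD50, mg/kg) at the time of peak effect.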

Mus musculus [28] = organism: Mus musculus; assay: Protective index, ratio of neurotoxic TD50 in Swiss mouse by Chimney test to anticonvulsant ED50 in Swiss mouse measured at 0.25 hrs of time to peak effect by maximal electroshock test
How it was run: (§5)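 Protective index was calculated as TD50 (chimney test, mouse, i.p.) divided by ED50 from the matching MES, sc PTZ or 6 Hz test, both taken at the time of peak effect.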

Mus musculus [29] = assay: Protective index, ratio of neurotoxic TD50 in Swiss mouse by Chimney test to anticonvulsant ED50 in Swiss mouse measured at 0.25 hrs of time to peak effect by subcutaneous pentylenetetrazole seizure test; assay type: functional; how it was run: as §5
Mus musculus [30] = organism: Mus musculus; assay: Protective index, ratio of neurotoxic TD50 in Swiss mouse by Chimney test to anticonvulsant ED50 in Swiss mouse measured at 0.25 hrs of time to peak effect by 6 Hz test by 6 Hz psychomotor seizure test; assay type: functional; how it was run: as §5
Mus musculus [31] = organism: Mus musculus; assay: Protective index, ratio of neurotoxic TD50 in Swiss mouse by Chimney test to anticonvulsant ED50 in Swiss mouse measured at 0.5 hrs of time to peak effect by maximal electroshock test; how it was run: as §5
Mus musculus [32] = assay: Anticonvulsant activity in ip dosed Swiss mouse assessed as protection against seizures measured at 0.5 hrs of time to peak effect by maximal electroshock test; assay type: functional; how it was run: as §3
Mus musculus [33] = assay: Anticonvulsant activity in ip dosed Swiss mouse assessed as protection against seizures measured at 0.5 hrs of time to peak effect by subcutaneous pentylenetetrazole seizure test; assay type: functional; how it was run: as §3
Mus musculus [34] = assay: Anticonvulsant activity in ip dosed Swiss mouse assessed as protection against seizures measured at 0.5 hrs of time to peak effect by 6 Hz test by 6 Hz psychomotor seizure test; assay type: functional; how it was run: as §3
[35] = Toxicity in ip dosed Swiss mouse assessed as induction of motor performance impairment measured within 60 seconds measured at 0.5 hrs of time to peak effect by Chimney test; assay type: organism-based; conditions: in vivo; how it was run: as §4
Mus musculus [36] = assay: Protective index, ratio of neurotoxic TD50 in Swiss mouse by Chimney test to anticonvulsant ED50 in Swiss mouse measured at 0.5 hrs of time to peak effect by subcutaneous pentylenetetrazole seizure test; assay type: functional; how it was run: as §5
Mus musculus [37] = organism: Mus musculus; assay: Protective index, ratio of neurotoxic TD50 in Swiss mouse by Chimney test to anticonvulsant ED50 in Swiss mouse measured at 0.5 hrs of time to peak effect by 6 Hz test by 6 Hz psychomotor seizure test; assay type: functional; how it was run: as §5
Rattus norvegicus [38] = organism: Rattus norvegicus; assay: Inhibition of [3H]BTX binding to sodium channel site 2 in rat cerebral cortex synaptosomes at 500 uM incubated for 60 mins by scintillation counting based radioligand displacement assay; assay type: subcellular; how it was run: as §2
Rattus norvegicus [39] = organism: Rattus norvegicus; assay: Inhibition of [125I]omega-conotoxin GVIA binding to N-type calcium channel in rat cerebral cortex synaptosomes at 100 uM incubated for 30 mins by scintillation counting based radioligand displacement assay; assay type: subcellular
Rattus norvegicus [40] = organism: Rattus norvegicus; assay: Inhibition of [125I]omega-conotoxin GVIA binding to N-type calcium channel in rat cerebral cortex synaptosomes at 200 uM incubated for 30 mins by scintillation counting based radioligand displacement assay; assay type: subcellular

CCC(C(=O)N1CCN(c2cccc(C(F)(F)F)c2)CC1)N1C(=O)CCC1=O (racemic)
Activity (Mus musculus [1]): 75%
Activity (Mus musculus [2]): 50%
Activity (Mus musculus [3]): 100%
Activity (Mus musculus [4]): 50%
Activity (Mus musculus [5]): 75%
Activity (Mus musculus [6]): 50%
Activity (Mus musculus [7]): 0%
Activity (Mus musculus [8]): 0%
Activity (Mus musculus [9]): 100%
Activity (Mus musculus [10]): 75%
Activity (Mus musculus [11]): 75%
Activity (Mus musculus [12]): 75%
Activity (Mus musculus [13]): 50%
Activity (Mus musculus [14]): 75%
Activity (Mus musculus [15]): 25%
Activity (Mus musculus [16]): 25%
Activity (Mus musculus [17]): 100%
Activity (Mus musculus [18]): 100%
Activity (Mus musculus [19]): 75%
Activity (Mus musculus [20]): 50%
inhibition (Rattus norvegicus [21]): 8.8%
inhibition (Rattus norvegicus [22]): 9.5%
inhibition (Rattus norvegicus [23]): 8.4%
ED50 (Mus musculus [24]): 58.9 mg/kg
ED50 (Mus musculus [25]): 83.2 mg/kg
ED50 (Mus musculus [26]): 19.9 mg/kg
TD50 at 0.25 h [27]: 199 mg/kg
Ratio TD50/ED50 (Mus musculus [28]): 3.38
Ratio TD50/ED50 (Mus musculus [29]): 2.39
Ratio TD50/ED50 (Mus musculus [30]): 10
Ratio TD50/ED50 (Mus musculus [31]): 1.88
ED50 (Mus musculus [32]): 91.7 mg/kg
ED50 (Mus musculus [33]): 78.6 mg/kg
ED50 (Mus musculus [34]): 42.3 mg/kg
TD50 at 0.5 h [35]: 173 mg/kg
Ratio TD50/ED50 (Mus musculus [36]): 2.19
Ratio TD50/ED50 (Mus musculus [37]): 4.08
inhibition (Rattus norvegicus [38]): 69.5%

COCC(C(=O)N1CCN(c2cccc(C(F)(F)F)c2)CC1)N1C(=O)CCC1=O (racemic)
Activity (Mus musculus [1]): 25%
Activity (Mus musculus [2]): 50%
Activity (Mus musculus [3]): 100%
Activity (Mus musculus [4]): 100%
Activity (Mus musculus [5]): 100%
Activity (Mus musculus [6]): 75%
Activity (Mus musculus [7]): 50%
Activity (Mus musculus [8]): 0%
Activity (Mus musculus [9]): 100%
Activity (Mus musculus [10]): 100%
Activity (Mus musculus [11]): 75%
Activity (Mus musculus [12]): 75%
Activity (Mus musculus [13]): 50%
Activity (Mus musculus [14]): 50%
Activity (Mus musculus [15]): 50%
Activity (Mus musculus [16]): 50%
Activity (Mus musculus [17]): 100%
Activity (Mus musculus [18]): 100%
Activity (Mus musculus [19]): 75%
Activity (Mus musculus [20]): 25%
inhibition (Rattus norvegicus [21]): 38.7%
inhibition (Rattus norvegicus [22]): 14.6%
inhibition (Rattus norvegicus [23]): 5.7%
ED50 (Mus musculus [24]): 58.1 mg/kg
ED50 (Mus musculus [25]): > 120 mg/kg
ED50 (Mus musculus [26]): 57.6 mg/kg
TD50 at 0.25 h [27]: 203 mg/kg
Ratio TD50/ED50 (Mus musculus [28]): 3.49
Ratio TD50/ED50 (Mus musculus [30]): 3.52
Ratio TD50/ED50 (Mus musculus [31]): 2.32
ED50 (Mus musculus [32]): 85.1 mg/kg
ED50 (Mus musculus [33]): > 120 mg/kg
ED50 (Mus musculus [34]): > 120 mg/kg
TD50 at 0.5 h [35]: 197 mg/kg
Ratio TD50/ED50 (Mus musculus [37]): 2.64
inhibition (Rattus norvegicus [38]): 77.6%
inhibition (Rattus norvegicus [39]): inactive
inhibition (Rattus norvegicus [40]): 3.2%
